Test results taken from paper PMC8026699 (Cancer research, 2021).

Assays:
MDA-MB-468 cells = assay: ERK phosphorylation immunoblot in MDA-MB-468 cells; assay type: cell-based, human
SKBr3 cells = assay: ERK phosphorylation immunoblot in SKBr3 cells; assay type: cell-based, human
BT474 cells = assay: ERK phosphorylation immunoblot in BT474 cells; assay type: cell-based, human
recombinant human ACSS3 = target: T1, recombinant human ACSS3 (Homo sapiens, UniProt Q9H6R3); assay: TranScreener AMP biochemical assay of ACSS3 activity; conditions: regardless of the substrate (acetate or propionate)
T1 sequence (Q9H6R3 30-686): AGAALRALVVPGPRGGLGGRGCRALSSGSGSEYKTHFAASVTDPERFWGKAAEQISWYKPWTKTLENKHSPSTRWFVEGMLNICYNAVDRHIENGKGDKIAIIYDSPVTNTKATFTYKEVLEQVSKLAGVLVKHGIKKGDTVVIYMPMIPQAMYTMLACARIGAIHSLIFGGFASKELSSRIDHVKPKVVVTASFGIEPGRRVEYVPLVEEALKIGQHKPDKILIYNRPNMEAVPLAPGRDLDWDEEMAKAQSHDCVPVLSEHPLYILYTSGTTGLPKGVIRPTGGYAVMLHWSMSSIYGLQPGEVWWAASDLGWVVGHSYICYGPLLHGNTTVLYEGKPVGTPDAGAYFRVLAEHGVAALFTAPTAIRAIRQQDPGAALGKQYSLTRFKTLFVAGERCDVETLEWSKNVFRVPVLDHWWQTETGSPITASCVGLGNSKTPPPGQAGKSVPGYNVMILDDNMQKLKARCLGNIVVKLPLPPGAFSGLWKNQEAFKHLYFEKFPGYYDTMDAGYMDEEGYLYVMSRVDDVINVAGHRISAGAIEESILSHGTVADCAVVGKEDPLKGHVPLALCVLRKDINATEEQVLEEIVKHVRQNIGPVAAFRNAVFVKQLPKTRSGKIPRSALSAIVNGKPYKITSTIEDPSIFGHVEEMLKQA
Method in brief: (§1)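 Test compound was serially diluted in DMSO and added to ACSS1 (2 nM) or ACSS3 (25 nM). Acetate reaction: HEPES pH 7.4 buffer with 140 mM NaCl; final 5 mM acetate, 50 μM ATP, 5 μM CoA. Propionate reaction: HEPES/KCl/CHAPS buffer; final 5 mM propionate, 10 μM ATP, 100 μM CoA. Incubation 120 min, then AMP detected by terbium-antibody/tracer TR-FRET after 30 min. Percent inhibition was set against no-enzyme and DMSO controls.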

Water solubility in PBS = assay type: physicochemical; conditions: PBS buffer pH 7.4, room temperature
Method in brief: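 10 mg test compound in 1 mL PBS pH 7.4, sonicated 30 min, vortexed 30 min at low speed, then left 16–24 h at room temperature. Filtered (0.22 μm) and 10-fold serially diluted in triplicate in ACN:water (1:1). Internal standard added; LC-MS/MS quantitation against a five-standard calibration curve.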

recombinant human ACSS1 = target: T2, recombinant human ACSS1 (Homo sapiens, UniProt Q9NUB1); assay: TranScreener AMP biochemical assay of ACSS1 activity; conditions: regardless of the substrate (acetate or propionate)
T2 sequence (Q9NUB1 38-689): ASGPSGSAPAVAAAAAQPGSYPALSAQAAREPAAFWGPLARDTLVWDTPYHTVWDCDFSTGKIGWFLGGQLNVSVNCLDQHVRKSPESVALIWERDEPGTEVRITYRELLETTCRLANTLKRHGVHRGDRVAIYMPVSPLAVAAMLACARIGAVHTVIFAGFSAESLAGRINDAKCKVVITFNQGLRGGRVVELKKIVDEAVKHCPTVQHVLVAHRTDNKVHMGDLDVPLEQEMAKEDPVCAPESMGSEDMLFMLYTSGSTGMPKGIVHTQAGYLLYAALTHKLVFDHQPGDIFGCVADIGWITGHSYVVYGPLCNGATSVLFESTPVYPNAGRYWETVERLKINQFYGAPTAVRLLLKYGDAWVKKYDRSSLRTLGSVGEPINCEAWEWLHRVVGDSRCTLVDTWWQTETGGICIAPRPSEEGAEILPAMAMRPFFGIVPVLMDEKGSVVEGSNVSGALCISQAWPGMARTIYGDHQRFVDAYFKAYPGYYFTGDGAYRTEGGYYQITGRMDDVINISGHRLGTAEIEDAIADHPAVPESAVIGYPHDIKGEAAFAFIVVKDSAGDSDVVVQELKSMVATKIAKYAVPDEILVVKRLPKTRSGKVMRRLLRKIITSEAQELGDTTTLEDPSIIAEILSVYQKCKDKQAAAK
Method in brief: as §1

| aqueous solubility (Water solubility in PBS) | SMILES | phosphorylation of ERK (MDA-MB-468 cells) | phosphorylation of ERK (SKBr3 cells) | phosphorylation of ERK (BT474 cells) | inhibitory activity towards ACSS3 (recombinant human ACSS3) | inhibitory activity towards ACSS1 (recombinant human ACSS1) |
| --- | --- | --- | --- | --- | --- | --- |
|  | CS(=O)(=O)CCNCc1ccc(-c2ccc3ncnc(Nc4ccc(OCc5cccc(F)c5)c(Cl)c4)c3c2)o1 [lapatinib] | decreases phosphorylation of ERK | decreases phosphorylation of ERK | decreases phosphorylation of ERK |  |  |
| poorly soluble | COCCNC(=O)Nc1ccc2nc(-c3cccs3)c(-c3cccs3)nc2c1 [VY-3-249, 1-(2,3-di(thiophen-2-yl)quinoxalin-6-yl)-3-(2-methoxyethyl)urea, reference compound] |  |  |  | neither VY-3-249 nor VY-3-135 displayed any inhibitory activity | neither VY-3-249 nor VY-3-135 displayed any inhibitory activity |
